Published values from different studies.
Protocols differ between the studies behind these lines.
Cell line: MCF7
Read-out: cell growth or viability

| Structure (SMILES) | technique | time | IC50 |
| --- | --- | --- | --- |
| CC[C@H](C)[C@@H]([C@@H](CC(=O)N1CCC[C@H]1[C@H](OC)[C@@H](C)C(=O)N[C@H](C)[C@@H](O)c1ccccc1)OC)N(C)C(=O)[C@@H](NC(=O)[C@@H](NC)C(C)C)C(C)C | CCK-8 | – | 10.7 nM |
| c1ccc([Se][Au]=[c]2n(C3CCCCC3)ccn2C2CCCCC2)cc1 | crystal violet | – | 1000 nM |
| Fc1ccc2c(-c3nc(Cc4ccccc4)cs3)nn(Cc3ccc(Cl)cc3Cl)c2c1 | – | 48 h | 32900 nM |
| C#CCn1c(C(=O)/C=C/c2ccc(F)cc2)nc2ccccc21 | LDH | 48 h | 2480 nM |
| Cc1ccc(CNC(=O)c2cn(Cc3ccc(Cl)cc3)c3ccc(Oc4ccccc4)cc3c2=O)cc1 | MTT | 24 h | > 500000 nM |
| CC(=O)c1c(C)c2cnc(Nc3ccc(C4CCN(CCS(C)(=O)=O)CC4)cn3)nc2n(C2CCCC2)c1=O | ATP luminescence | 72 h | 143 nM |
| N.N.[Cl][Pt][Cl] | MTT | 48 h | 2000 nM |
| O=C(NCc1ccc(C(F)(F)F)cc1)c1cn(Cc2ccc(Cl)cc2)c2ccc(Oc3ccccc3)cc2c1=O | MTT | 48 h | 109000 nM |
| N.N.[Cl][Pt][Cl] | MTT | 72 h | 61600 nM |
| O=C(NCc1ccc(C(F)(F)F)cc1)c1cn(Cc2ccc(F)cc2)c2ccc(Oc3ccccc3)cc2c1=O | MTT | 48 h | 183000 nM |
| CC(=O)N[C@H]1[C@@H](O[C@@H]2O[C@H](C[C@@H](O)[C@H]3O[C@@H](n4ccc(=O)[nH]c4=O)[C@H](O)[C@@H]3O)[C@H](O)[C@H](O)[C@H]2NC(=O)/C=C/CCCCCCCCCC(C)C)O[C@H](CO)[C@@H](O)[C@@H]1O | WST-1 | – | 520 nM |
| O=C(NCc1ccc(Cl)cc1)c1cn(Cc2ccc(Cl)cc2)c2ccc(Oc3ccccc3)cc2c1=O | MTT | 24 h | 481000 nM |
| COc1c(C)c2c(c(O)c1C/C=C(\C)CCC(=O)O)C(=O)OC2 | – | – | 741 nM |
| CC[C@@]1(O)C(=O)OCc2c1cc1n(c2=O)Cc2cc3ccccc3nc2-1 | SRB | 48 h | 67 nM |
| O=C(NCc1ccc(F)cc1)c1cn(Cc2ccc(F)cc2)c2ccc(Oc3ccccc3)cc2c1=O | MTT | 48 h | 327000 nM |
| N.N.[Cl][Pt][Cl] | MTT | – | 46100 nM |
